The source of these data is ChEMBL document CHEMBL3227988, “Synthesis and antiviral activities of arabinofuranosyl-5-ethylpyrimidine nucleosides. Selective antiherpes activity of 1-(beta-D-arabinofuranosyl)-5-ethyluracil” (J Med Chem, 1979).

Data set [1] relates to Human alphaherpesvirus 2. The experiment in a line: Antiviral activity against Herpes simplex virus-2 196 infected in primary rabbit kidney cells assessed as inhibition of virus-induced cytopathogenicity at 200 ug/ml treated immediately after virus adsorption measured 2 to 3 days after virus infection. The format is functional, organism-based.
The subject of data set [2] is Human alphaherpesvirus 1. As to the kind of experiment: Antiviral activity against Herpes simplex virus-1 KOS infected in primary rabbit kidney cells assessed as inhibition of virus-induced cytopathogenicity at 200 ug/ml treated immediately after virus adsorption measured 2 to 3 days after virus infection. The format is functional, organism-based. For orientation: Cytopathic effects are the visible damage that an infection or toxin causes in cultured cells.

The subject of data set [3] is Human alphaherpesvirus 2. As to the kind of experiment: Antiviral activity against Herpes simplex virus-2 LYONS infected in primary rabbit kidney cells assessed as inhibition of virus-induced cytopathogenicity at 200 ug/ml treated immediately after virus adsorption measured 2 to 3 days after virus infection. In kind it is functional, organism-based.
In data set [4] the test system is Human alphaherpesvirus 1. As to the kind of experiment: Antiviral activity against Herpes simplex virus-1 KOS infected in human skin fibroblast cells assessed as inhibition of virus-induced cytopathogenicity at 200 ug/ml treated immediately after virus adsorption measured 2 to 3 days after virus infection. In kind it is functional, organism-based.
A short description of data set [5]: Antimetabolic activity against primary rabbit kidney cells assessed as inhibition of [methyl-3H]dThd incorporation into DNA after 16 hrs. The format is ADME, cell-based, Oryctolagus cuniculus. A digest of the protocol:
(§1)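 Compound added to primary rabbit kidney cell cultures together with the radiolabeled DNA precursor. Input per 10^? cells: [methyl-3H]dThd 0.12 μCi/0.01 nmol, [2-14C]dUrd 14 μCi/250 nmol. Incorporation measured after 16 h incubation. Value is the concentration giving 50% inhibition of precursor incorporation.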

Data set [6] concerns Human alphaherpesvirus 1. The experiment in a line: Antiviral activity against Herpes simplex virus-1 KOS infected in human skin fibroblast cells assessed as inhibition of virus-induced cytopathogenicity treated immediately after virus adsorption measured 2 to 3 days after virus infection. Conditions: Human alphaherpesvirus 1, KOS. In kind it is functional.
A short description of data set [7]: Antimetabolic activity against primary rabbit kidney cells assessed as inhibition of [2-14C]dUrd incorporation into DNA after 16 hrs. In kind it is ADME, cell-based, Oryctolagus cuniculus. Put shortly:
as §1

Data set [8] relates to Human alphaherpesvirus 2. As to the kind of experiment: Antiviral activity against Herpes simplex virus-2 196 infected in primary rabbit kidney cells assessed as inhibition of virus-induced cytopathogenicity treated immediately after virus adsorption measured 2 to 3 days after virus infection. The format is functional. Conditions: Human alphaherpesvirus 2, 196.
Data set [9] concerns Human alphaherpesvirus 2. The experiment in a line: Antiviral activity against Herpes simplex virus-2 LYONS infected in primary rabbit kidney cells assessed as inhibition of virus-induced cytopathogenicity treated immediately after virus adsorption measured 2 to 3 days after virus infection. In kind it is functional. Conditions: Human alphaherpesvirus 2, LYONS.
In data set [10] the test system is Vesicular stomatitis virus. The experiment in a line: Antiviral activity against Vesicular stomatitis virus infected in primary rabbit kidney cells assessed as inhibition of virus-induced cytopathogenicity treated immediately after virus adsorption measured 2 to 3 days after virus infection. In kind it is functional.
For data set [11], the system named is Human alphaherpesvirus 1. The experiment in a line: Antiviral activity against Herpes simplex virus-1 KOS infected in primary rabbit kidney cells assessed as inhibition of virus-induced cytopathogenicity treated immediately after virus adsorption measured 2 to 3 days after virus infection. The format is functional. Conditions: Human alphaherpesvirus 1, KOS.

For data set [12], the system named is Human alphaherpesvirus 1. The experiment in a line: Antiviral activity against Herpes simplex virus-1 KOS infected in primary rabbit kidney cells assessed as log reduction in virus yield at 100 ug/ml treated immediately after virus adsorption measured 24 to 48 hrs after virus infection. The format is functional.
Data set [13] can be described thus: Antiviral index, ratio of minimal toxic dose require to inhibit cellular DNA synthesis in primary rabbit kidney cells by 50% to minimal effective dose require to inhibit HSV1 KOS cytopathogenicity. In kind it is toxicity, cell-based. Put shortly:
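Ratio of two doses. Numerator: dose inhibiting cellular DNA synthesis by 50%, measured as dThd or dUrd incorporation over 16 h. Denominator: minimal dose inhibiting HSV-1 KOS cytopathogenicity. For the CPE assay, virus input was 100 CCID50 per culture and compound was added right after adsorption. CPE was scored once untreated infected controls reached full CPE, generally at 2-3 days.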

Another data set deals with Vaccinia virus. The experiment in a line: Antiviral activity against Vaccinia virus infected in primary rabbit kidney cells assessed as growth inhibition at 100 ug/ml treated immediately after virus adsorption measured 24 to 48 hrs after virus infection. As to conditions: Orthopoxvirus vaccinia. In kind it is functional, organism-based.

Each structure is given as a SMILES string. Values after ≈ are worked out from the molar mass of the structure shown. Active and inactive are the calls of the source. The rule behind the calls is not given here. Bounds are passed on as bounds.

Consider `CCc1cn([C@H]2O[C@H](CO)[C@@H](O)[C@@H]2O)c(=O)[nH]c1=O`, for which the inhibition result in the data set on Human alphaherpesvirus 2 [1], in the data set on Human alphaherpesvirus 1 [2], with Human alphaherpesvirus 2 [3] and in the data set with Human alphaherpesvirus 1 [4] was “inactive” each time.

`Cc1cn([C@@H]2O[C@H](CO)[C@@H](O)[C@@H]2O)c(=O)[nH]c1=O`: the MIC is 300 mg/L (≈ 1160 µM) in data set [5]; 0.1 mg/L (≈ 0.387 µM) in the data set on Human alphaherpesvirus 1 [6]; 300 mg/L (≈ 1160 µM) in [7]; 0.4 mg/L (≈ 1.55 µM) in the data set on Human alphaherpesvirus 2 [8]; 0.3 mg/L (≈ 1.16 µM) in the data set with Human alphaherpesvirus 2 [9]; greater than 200 mg/L in data set [10]. Also, in the data set with Human alphaherpesvirus 1 [11], the MIC was determined as 0.2 mg/L (≈ 0.775 µM).

`CCc1cn([C@@H]2O[C@H](CO)[C@@H](O)[C@@H]2O)c(=O)nc1N`: the MIC in the data set with Human alphaherpesvirus 1 [6] was 20 mg/L (≈ 73.7 µM); in data set [7], greater than 200 mg/L; in data set [10] it was greater than 200 mg/L; with Human alphaherpesvirus 1 [11] it was 100 mg/L (≈ 369 µM).

As to `O=c1ccn([C@@H]2O[C@H](CO)[C@@H](O)[C@@H]2O)c(=O)[nH]1` [ARAURIDINE], the MIC in data set [5] was 300 mg/L (≈ 1230 µM); in the data set on Human alphaherpesvirus 1 [6], 20 mg/L (≈ 81.9 µM); in [7] it was greater than 400 mg/L; with Human alphaherpesvirus 2 [8], 20 mg/L (≈ 81.9 µM); in the data set on Human alphaherpesvirus 2 [9], 20 mg/L (≈ 81.9 µM); in [10] it was greater than 200 mg/L. Also, the MIC in the data set on Human alphaherpesvirus 1 [11] was determined as 20 mg/L (≈ 81.9 µM).

Regarding `Nc1ccn([C@@H]2O[C@H](CO)[C@@H](O)[C@@H]2O)c(=O)n1` [CYTARABINE], the MIC came out at 0.1 mg/L (≈ 0.411 µM) in [5]; 0.02 mg/L (≈ 0.0822 µM) with Human alphaherpesvirus 1 [6]; 0.05 mg/L (≈ 0.206 µM) in data set [7]; 0.03 mg/L (≈ 0.123 µM) in the data set on Human alphaherpesvirus 2 [8]; 0.04 mg/L (≈ 0.164 µM) in the data set with Human alphaherpesvirus 2 [9]; 4 mg/L (≈ 16.4 µM) in [10]. The MIC in the data set with Human alphaherpesvirus 1 [11] came to 0.03 mg/L (≈ 0.123 µM).

With `CCc1cn([C@@H]2O[C@H](CO)[C@@H](O)[C@@H]2O)c(=O)[nH]c1=O`, the MIC in [5] is greater than 200 mg/L; with Human alphaherpesvirus 1 [6], 2 mg/L (≈ 7.35 µM); in data set [7], greater than 200 mg/L; in the data set on Human alphaherpesvirus 2 [8], 20 mg/L (≈ 73.5 µM); with Human alphaherpesvirus 2 [9], 10 mg/L (≈ 36.7 µM); in data set [10] it was greater than 200 mg/L. For the same compound, in the data set on Human alphaherpesvirus 1 [11], the MIC came to 2 mg/L (≈ 7.35 µM). Moreover, in the data set on Human alphaherpesvirus 1 [12], the log10PFU/ml is recorded as greater than 3. For the same compound, in data set [13], the selectivity ratio was greater than 100. In addition, the inhibition entry with Vaccinia virus was “inactive”.

In the case of `CCc1cn([C@H]2O[C@H](CO)[C@@H](O)[C@@H]2O)c(=O)nc1N`, the inhibition result with Human alphaherpesvirus 2 [1], with Human alphaherpesvirus 1 [2], with Human alphaherpesvirus 2 [3] and in the data set on Human alphaherpesvirus 1 [4] was “inactive” each time.
